According to ChEMBL document CHEMBL4334447, “Discovery of 4-Aminoquinoline-3-carboxamide Derivatives as Potent Reversible Bruton's Tyrosine Kinase Inhibitors for the Treatment of Rheumatoid Arthritis” (J Med Chem, 2019):
≈ marks a conversion by molar mass, not a printed value.

Assays:
[1] = Kinetic aqueous solubility of the compound in pH 7.4 phosphate buffered saline incubated for 24 hrs under shaking condition by HPLC analysis; assay type: physicochemical; conditions: read-out: Kinetic_solubility
In short: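 Dry powder shaken 24 h at 25 °C in 0.1 M phosphate buffer, pH 7.4, then filtered through a 0.45 µm membrane. Concentration determined by HPLC against a standard of the compound in DMSO. Mean of three separate assays in triplicate.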

[2] = target: Tyrosine-protein kinase BTK (Homo sapiens, UniProt Q06187); assay: Reversible inhibition of FAM-labeled peptide binding to full-length human N-terminal GST-tagged BTK (2 to 659 residues) expressed in baculovirus infected Sf21 insect cells at preincubated for 10 mins followed by FAM-labeled peptide addition and measured by off-chip mobility shift assay
Sequence of Tyrosine-protein kinase BTK (Q06187 whole entry, the tested form may be a part): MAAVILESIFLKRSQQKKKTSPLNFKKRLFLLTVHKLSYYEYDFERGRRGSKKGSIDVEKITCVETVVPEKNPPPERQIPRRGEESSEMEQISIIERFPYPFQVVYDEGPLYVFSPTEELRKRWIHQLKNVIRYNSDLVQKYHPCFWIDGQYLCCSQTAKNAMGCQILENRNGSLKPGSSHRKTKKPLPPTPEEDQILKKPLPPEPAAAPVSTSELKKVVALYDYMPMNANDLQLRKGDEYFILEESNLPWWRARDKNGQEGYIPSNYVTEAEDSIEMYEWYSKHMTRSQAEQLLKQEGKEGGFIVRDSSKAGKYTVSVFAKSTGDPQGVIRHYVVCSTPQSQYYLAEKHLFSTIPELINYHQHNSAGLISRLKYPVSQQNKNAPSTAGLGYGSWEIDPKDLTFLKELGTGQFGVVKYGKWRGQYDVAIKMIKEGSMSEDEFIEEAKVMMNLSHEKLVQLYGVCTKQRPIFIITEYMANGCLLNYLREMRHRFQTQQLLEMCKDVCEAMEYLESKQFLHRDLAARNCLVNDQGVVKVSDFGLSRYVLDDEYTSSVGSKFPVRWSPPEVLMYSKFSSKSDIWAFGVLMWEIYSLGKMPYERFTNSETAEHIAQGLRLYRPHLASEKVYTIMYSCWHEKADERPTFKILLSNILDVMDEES

A solubility kinetic at 24 h [1] of 5.2 µg/mL (≈ 15.5 µM) and an IC50 [2] of 11.6 nM were found for `Cc1cc2cn[nH]c2cc1-c1ccc(F)c2c(N)c(C(N)=O)cnc12` in this work.
